Source: ChEMBL document CHEMBL1136933 (J Med Chem, 2009)

What was measured:
[1] = target: T1, Muscarinic acetylcholine receptor M1 (Rattus norvegicus) (UniProt P08482); test: Activation of rat muscarinic M1 receptor expressed in CHO cells co-expressing Gq protein assessed as potentiation of acetylcholine-induced intracellular Ca2+ mobilization at 30 uM relative to acetylcholine; format: functional, cell-based
T1 sequence (whole entry): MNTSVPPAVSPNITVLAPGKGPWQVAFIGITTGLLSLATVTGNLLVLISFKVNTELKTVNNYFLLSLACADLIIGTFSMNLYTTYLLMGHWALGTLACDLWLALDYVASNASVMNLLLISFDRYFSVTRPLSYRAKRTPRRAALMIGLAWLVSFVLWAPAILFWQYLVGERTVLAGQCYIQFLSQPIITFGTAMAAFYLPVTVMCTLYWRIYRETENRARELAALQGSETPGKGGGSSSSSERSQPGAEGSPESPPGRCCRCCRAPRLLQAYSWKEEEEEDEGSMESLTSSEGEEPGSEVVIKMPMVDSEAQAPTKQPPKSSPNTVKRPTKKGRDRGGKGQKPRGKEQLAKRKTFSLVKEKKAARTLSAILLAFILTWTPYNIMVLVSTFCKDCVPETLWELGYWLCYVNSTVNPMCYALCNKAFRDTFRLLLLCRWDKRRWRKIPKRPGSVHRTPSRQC

[2] = target: T2, Muscarinic acetylcholine receptor M5 (Homo sapiens, UniProt P08912); test: Activation of human muscarinic M5 receptor expressed in CHO cells coexpressing Gq protein assessed as potentiation of acetylcholine-induced intracellular Ca2+ mobilization; format: functional, cell-based
T2 sequence (P08912 whole entry): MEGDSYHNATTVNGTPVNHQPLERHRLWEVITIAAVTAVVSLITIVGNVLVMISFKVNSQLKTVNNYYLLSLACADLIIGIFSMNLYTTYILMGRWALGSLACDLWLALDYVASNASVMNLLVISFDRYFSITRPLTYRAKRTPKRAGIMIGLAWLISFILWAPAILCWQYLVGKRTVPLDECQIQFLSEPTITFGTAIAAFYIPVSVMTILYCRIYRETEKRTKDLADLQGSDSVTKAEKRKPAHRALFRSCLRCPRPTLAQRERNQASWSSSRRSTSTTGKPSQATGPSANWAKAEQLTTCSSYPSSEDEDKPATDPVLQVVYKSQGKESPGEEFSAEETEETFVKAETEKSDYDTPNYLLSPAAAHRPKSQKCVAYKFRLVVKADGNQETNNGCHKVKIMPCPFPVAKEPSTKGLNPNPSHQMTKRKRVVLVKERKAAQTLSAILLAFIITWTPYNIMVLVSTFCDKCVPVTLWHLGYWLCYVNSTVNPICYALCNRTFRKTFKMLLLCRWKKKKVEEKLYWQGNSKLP

[3] = target: T3, Muscarinic acetylcholine receptor M1 (Rattus norvegicus, UniProt P08482); test: Activation of rat muscarinic M1 receptor expressed in CHO cells co-expressing Gq protein assessed as potentiation of acetylcholine-induced intracellular Ca2+ mobilization; format: functional, cell-based
T3 sequence (P08482 whole entry): T1 sequence (whole entry)

[4] = target: T4, Muscarinic acetylcholine receptor M5 (Homo sapiens) (UniProt P08912); test: Activation of human muscarinic M5 receptor expressed in CHO cells coexpressing Gq protein assessed as potentiation of acetylcholine-induced intracellular Ca2+ mobilization at 30 uM relative to acetylcholine; format: functional, cell-based
T4 sequence (whole entry): T2 sequence (P08912 whole entry)

[5] = target: T5, Muscarinic acetylcholine receptor M4 (Rattus norvegicus, UniProt P08485); test: Activation of rat muscarinic M4 receptor expressed in CHO cells coexpressing chimeric Gqi5 protein assessed as potentiation of acetylcholine-induced intracellular Ca2+ mobilization; format: functional, cell-based
T5 sequence (P08485 whole entry): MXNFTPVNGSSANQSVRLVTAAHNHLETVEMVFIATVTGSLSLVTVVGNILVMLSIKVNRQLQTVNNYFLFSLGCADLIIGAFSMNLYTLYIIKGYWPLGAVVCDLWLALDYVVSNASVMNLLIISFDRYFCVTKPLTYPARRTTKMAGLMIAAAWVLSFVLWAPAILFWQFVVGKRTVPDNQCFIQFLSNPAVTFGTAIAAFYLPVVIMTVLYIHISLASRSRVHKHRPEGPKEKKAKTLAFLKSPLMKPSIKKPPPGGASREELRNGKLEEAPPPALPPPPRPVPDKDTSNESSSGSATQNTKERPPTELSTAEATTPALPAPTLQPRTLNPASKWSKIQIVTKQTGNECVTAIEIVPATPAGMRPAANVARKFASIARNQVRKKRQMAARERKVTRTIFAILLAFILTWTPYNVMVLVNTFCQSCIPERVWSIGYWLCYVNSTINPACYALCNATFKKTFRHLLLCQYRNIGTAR
In short: (§1)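 Calcium flux assay. Stable CHO lines were seeded at 5 × 10^4 cells/well (M1, M3, M5) or 6 × 10^4 cells/well (Gqi5 M2, M4) and grown overnight at 37 °C, 5% CO2. Cells were loaded 1 h at 37 °C with 2 µM Fluo-4 AM. […] At least three independent determinations, each in duplicate or more.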

[6] = target: T4, Muscarinic acetylcholine receptor M5 (Homo sapiens); test: Inhibition of [3H]NMS binding to human muscarinic M5 receptor expressed in CHO cells coexpressing Gq protein at 30 uM by scintillation counting; format: cell-based
[7] = target: T6, Muscarinic acetylcholine receptor M2 (Rattus norvegicus, UniProt P10980); test: Activation of rat muscarinic M2 receptor expressed in CHO cells co-expressing chimeric Gqi5 protein assessed as potentiation of acetylcholine-induced intracellular Ca2+ mobilization; format: functional, cell-based; in short: as §1
T6 sequence (P10980 whole entry): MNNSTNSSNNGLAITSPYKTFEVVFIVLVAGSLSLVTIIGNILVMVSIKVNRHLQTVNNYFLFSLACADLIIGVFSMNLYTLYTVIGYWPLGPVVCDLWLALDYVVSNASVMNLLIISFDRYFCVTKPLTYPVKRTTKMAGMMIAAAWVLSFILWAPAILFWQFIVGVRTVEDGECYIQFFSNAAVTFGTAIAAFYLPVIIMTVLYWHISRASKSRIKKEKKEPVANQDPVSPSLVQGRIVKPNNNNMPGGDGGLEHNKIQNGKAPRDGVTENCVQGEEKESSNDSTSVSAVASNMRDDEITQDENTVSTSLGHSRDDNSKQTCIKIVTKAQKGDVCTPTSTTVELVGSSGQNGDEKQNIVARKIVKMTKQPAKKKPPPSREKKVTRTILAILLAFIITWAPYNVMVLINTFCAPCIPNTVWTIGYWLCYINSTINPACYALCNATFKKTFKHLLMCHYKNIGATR

[8] = target: T7, Muscarinic acetylcholine receptor M3 (Homo sapiens, UniProt P20309); test: Activation of human muscarinic M3 receptor expressed in CHO cells coexpressing Gq protein assessed as potentiation of acetylcholine-induced intracellular Ca2+ mobilization at 30 uM relative to acetylcholine; format: functional, cell-based
Target sequence in this assay (P20309 whole entry, looked up): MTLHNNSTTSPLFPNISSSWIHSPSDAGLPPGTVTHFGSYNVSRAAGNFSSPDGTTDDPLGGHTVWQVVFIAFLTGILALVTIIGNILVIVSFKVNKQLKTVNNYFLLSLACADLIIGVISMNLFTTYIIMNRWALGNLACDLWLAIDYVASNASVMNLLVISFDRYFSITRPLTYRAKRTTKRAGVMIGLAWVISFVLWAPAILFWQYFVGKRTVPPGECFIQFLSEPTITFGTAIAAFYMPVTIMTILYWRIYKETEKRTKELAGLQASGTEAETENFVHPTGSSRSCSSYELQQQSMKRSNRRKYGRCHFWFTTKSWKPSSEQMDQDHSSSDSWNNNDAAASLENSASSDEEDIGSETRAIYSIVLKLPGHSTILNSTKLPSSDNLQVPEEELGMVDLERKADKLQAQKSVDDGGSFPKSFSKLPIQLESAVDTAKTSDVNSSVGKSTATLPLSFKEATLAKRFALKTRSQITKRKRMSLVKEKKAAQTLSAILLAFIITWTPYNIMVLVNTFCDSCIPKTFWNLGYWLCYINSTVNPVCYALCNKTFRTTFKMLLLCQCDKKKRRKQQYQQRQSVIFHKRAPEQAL

[9] = target: T7, Muscarinic acetylcholine receptor M3; test: Activation of human muscarinic M3 receptor expressed in CHO cells coexpressing Gq protein assessed as potentiation of acetylcholine-induced intracellular Ca2+ mobilization; format: functional, cell-based; in short: as §1
Target sequence in this assay (P20309 whole entry): as the sequence (P20309 whole entry, looked up) above

[10] = target: T8, Muscarinic acetylcholine receptor M2 (Rattus norvegicus) (UniProt P10980); test: Activation of rat muscarinic M2 receptor expressed in CHO cells coexpressing chimeric Gqi5 protein assessed as potentiation of acetylcholine-induced intracellular Ca2+ mobilization at 30 uM relative to acetylcholine; format: functional, cell-based
T8 sequence (whole entry): T6 sequence (P10980 whole entry)

SMILES	%max [1]	EC50 [2]	EC50 [3]	%max [4]	EC50 ([5]; cho)	inhibition [6]	EC50 ([7]; cho)	%max [8]	EC50 [9]	EC50 ([5]; read-out: EC50)	EC50 ([7]; read-out: EC50)	%max [10]
O=C1C(=O)N(Cc2ccc(OC(F)(F)F)cc2)c2ccc(OC(F)(F)F)cc21	13.8%	1.86 µM	> 30 µM	58.9%	–	–	–	–	–	–	–	–
O=C1C(=O)N(Cc2ccc(Br)cc2F)c2ccc(OC(F)(F)F)cc21	11.6%	> 10 µM	> 30 µM	36.4%	–	–	–	–	–	–	–	–
O=C1C(=O)N(Cc2ccccc2C(F)(F)F)c2ccc(F)cc21	47.8%	4.09 µM	6.21 µM	36.1%	–	–	–	–	–	–	–	–
COc1cccc(CN2C(=O)C(=O)c3cc(OC(F)(F)F)ccc32)c1	28.6%	1.7 µM	> 30 µM	70.1%	–	–	–	–	–	–	–	–
O=C1C(=O)N(Cc2ccc(C(F)(F)F)cc2)c2ccc(OC(F)(F)F)cc21	25.7%	1.85 µM	7.09 µM	67.2%	–	–	–	–	–	–	–	–
Cc1ccccc1CN1C(=O)C(=O)c2cc(OC(F)(F)F)ccc21	26.2%	3.28 µM	> 30 µM	60%	–	–	–	–	–	–	–	–
COc1cccc(CN2C(=O)C(=O)c3c(Cl)ccc(Cl)c32)c1	13.3%	7.15 µM	> 30 µM	35.1%	–	–	–	–	–	–	–	–
O=C1C(=O)N(Cc2ccccc2C(F)(F)F)c2c(F)cccc21	41.3%	> 30 µM	> 30 µM	30.9%	–	–	–	–	–	–	–	–

Next, values leading:

%max [1]	EC50 [2]	EC50 [3]	%max [4]	EC50 ([5]; cho)	inhibition [6]	EC50 ([7]; cho)	%max [8]	EC50 [9]	EC50 ([5]; read-out: EC50)	EC50 ([7]; read-out: EC50)	%max [10]	SMILES
12.3%	4.07 µM	> 30 µM	51.9%	–	–	–	–	–	–	–	–	O=C1C(=O)N(Cc2ccccc2Cl)c2ccc(OC(F)(F)F)cc21
60.9%	3.26 µM	5.18 µM	71.1%	–	–	–	–	–	–	–	–	O=C1C(=O)N(Cc2ccc(C(F)(F)F)cc2)c2c(F)cccc21
62.7%	1.93 µM	3.99 µM	51.7%	–	–	–	–	–	–	–	–	O=C1C(=O)N(Cc2ccc(Br)cc2)c2c(F)cccc21
82.4%	4.08 µM	6.04 µM	74.4%	Not Active	50%	Not Active	65.5%	6.38 µM	–	–	–	O=C1C(=O)N(Cc2ccc(Br)cc2)c2ccccc21
67%	2.11 µM	3.2 µM	70.8%	–	–	–	78%	2.22 µM	> 10 µM	2.84 µM	55%	O=C1C(=O)N(Cc2ccc(C(F)(F)F)cc2)c2c(Cl)cccc21
49.4%	3.96 µM	5.38 µM	30.3%	–	–	–	–	–	–	–	–	COc1ccc(CN2C(=O)C(=O)c3cccc(Cl)c32)cc1
